Experiment [1] concerns Plasmodium berghei. In words: Antimalarial activity against Plasmodium berghei NK65 infected in human HepG2 cells assessed as inhibition of transformation of sporozoites into liver stage at 10 uM treated 3 hrs after infection measured 40 hrs after drug washout. Type of experiment: functional, organism-based. The essentials:
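Compound at 10 μM was added to HepG2 cultures 3 h after P. berghei NK65 sporozoite addition. Liver stages were detected at 40 h p.i. by MAb 2E6/FITC immunofluorescence and counted. Compared with untreated wells by t test. At least three experiments, in duplicate.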

For experiment [2], the system named is Plasmodium berghei. In words: Antimalarial activity against Plasmodium berghei NK65 infected in human HepG2 cells assessed as inhibition of sporozoite invasion after 1 hr. Type of experiment: functional. The gist of the method: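 HepG2 cells were infected with P. berghei NK65 sporozoites (5 × 10⁴/well) with compound at 0.5, 2 or 10 μM for 1 h at 37°C. Cells were fixed with 4% paraformaldehyde and double-stained to tell intracellular from extracellular sporozoites. Intracellular sporozoites were counted.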

Experiment [3] relates to Plasmodium berghei. Nature of the experiment: Inhibition of Plasmodium berghei NK65 motility up to 10 uM after 2 hrs. It counts as functional, organism-based. The gist of the method: (§1)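 Gliding assay. Slides were coated with anti-CSP MAb 3D11 (10 μg/ml). P. berghei NK65 sporozoites (1 × 10⁴/well) were added with compound at 0.5, 2 or 10 μM in DMEM with 3% BSA and incubated 2 h at 37°C. Wells were fixed with paraformaldehyde and blocked. Trails were stained with biotinylated 3D11 and streptavidin-FITC.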

For experiment [4], the system named is Plasmodium berghei. In words: Antimalarial activity against Plasmodium berghei NK65 assessed as reduction of number of complex trails up to 10 uM relative to untreated control. Type of experiment: functional. Also on record: scale not given: the % may be the effect or the level left. The essentials:
as §1

The test system of experiment [5] is Plasmodium yoelii. In words: Antimalarial activity against Plasmodium yoelii 17XNL infected in Swiss-Webster mouse liver assessed as reduction of parasite burden at 50 mg/kg, ip administered 15 mins before infection measured up to 22 days relative to PBS treated group. Type of experiment: functional. The following applies: route intraperitoneal.
The subject of experiment [6] is Plasmodium yoelii. In words: Antimalarial activity against Plasmodium yoelii 17XNL infected in Swiss-Webster mouse liver assessed as reduction liver-stage infection at 50 mg/kg, ip administered 15 mins before infection measured up to 22 days. Type of experiment: functional, organism-based. Also on record: dose 50 mg/kg. The gist of the method:
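Female Swiss-Webster mice (6–8 weeks, n = 3) received one ip dose of 50 mg/kg in PBS, or PBS alone, before iv infection with P. yoelii 17XNL sporozoites (1 × 10⁴/mouse). The prepatent period was followed by daily Giemsa-stained blood smears.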

Experiment [7] has as its system Plasmodium yoelii. In words: Antimalarial activity against Plasmodium yoelii 17XNL infected in Swiss-Webster mouse liver assessed as prevention of appearance of blood-stage parasites at 50 mg/kg, ip administered first dose 15 mins before infection and second and third doses given 6 hrs and 12 hrs postinfection measured up to 22 days. Type of experiment: functional, organism-based. Further details: dose 50 mg/kg. The essentials:
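Female Swiss-Webster mice (6–8 weeks, n = 10) were given 50 mg/kg ip in PBS, or PBS alone. Doses were given 15 min before iv injection of P. yoelii 17XNL sporozoites (5 × 10³/mouse), then at 6 h and 12 h p.i. Blood-stage parasites were checked daily on Giemsa-stained smears for up to 3 weeks.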

The subject of experiment [8] is Plasmodium berghei. In words: Antimalarial activity against PbPKG knockout Plasmodium berghei NK65 infected in human HepG2 cells assessed as reduction of liver stage parasites level treated for 3 hrs measured 40 hrs after drug washout. Type of experiment: functional, organism-based.
Experiment [9] deals with Plasmodium berghei. Nature of the experiment: Antimalarial activity against PbPKG knockout Plasmodium berghei NK65 infected in human HepG2 cells assessed as reduction of liver stage parasites level treated before infection measured 40 hrs after drug washout. Type of experiment: functional, organism-based.
Experiment [10] relates to Plasmodium berghei. In words: Antimalarial activity against Plasmodium berghei NK65 infected in human HepG2 cells assessed as reduction of liver stage parasites level treated for 12 hrs measured 40 hrs after drug washout. It counts as functional, organism-based. The gist of the method: (§2)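 P. berghei NK65 sporozoites from mosquito salivary glands (5 × 10⁴/well) added to HepG2 cells seeded the day before in DMEM/10% FCS, with compound at 0.5, 2 or 10 μM. At 12 h p.i. the medium was replaced with compound-free medium. Liver stages at 40 h p.i. were stained with MAb 2E6 and FITC anti-mouse IgG and counted by fluorescence microscopy. At least three experiments, each in duplicate.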

Experiment [11] concerns Plasmodium berghei. In words: Antimalarial activity against Plasmodium berghei NK65 infected in human HepG2 cells assessed as inhibition of transformation of sporozoites into liver stage at 10 uM treated for 3 hrs measured 40 hrs after drug washout. It counts as functional, organism-based. The gist of the method: (§3)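 HepG2 cells were infected with P. berghei NK65 sporozoites (5 × 10⁴/well) in the presence of compound. The compound-containing medium was removed 3 h after infection. Liver stages at 40 h p.i. were immunostained with MAb 2E6 and FITC secondary, then counted by fluorescence microscopy. At least three experiments, in duplicate.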

Experiment [12] concerns Plasmodium berghei. In words: Antimalarial activity against Plasmodium berghei NK65 infected in human HepG2 cells assessed as reduction of liver stage parasites level at 2 uM treated for 12 hrs measured 40 hrs after drug washout. Type of experiment: functional, organism-based. The essentials:
as §2

For experiment [13], the system named is Plasmodium berghei. In words: Antimalarial activity against Plasmodium berghei NK65 infected in human HepG2 cells assessed as reduction of liver stage parasites level at 2 uM treated for 3 hrs measured 40 hrs after drug washout. Type of experiment: functional, organism-based. The gist of the method:
as §3

In experiment [14] the test system is Plasmodium yoelii. Nature of the experiment: Antimalarial activity against Plasmodium yoelii infected in Swiss-Webster mouse liver assessed as reduction of parasite burden at 50 mg/kg, ip administered 15 mins before infection measured up to 22 days relative to PBS treated group. The following applies: route intraperitoneal.
For experiment [15], the system named is Plasmodium berghei. In words: Antimalarial activity against Plasmodium berghei ANKA infected through mosquito bite in C57BL/6 mouse liver assessed as increase of average prepatent period at 50 mg/kg, ip administered first dose 15 mins before infection and second and third doses given 6 hrs and 12 hrs postinfection measured up to 22 days (reference value: 2.66 +/- 0.57 days). The following applies: route intraperitoneal.

Experimental findings from ChEMBL document CHEMBL1687770, “Activity of a trisubstituted pyrrole in inhibiting sporozoite invasion and blocking malaria infection” (2010) are described below.

SMILES strings stand for the structures. The source made the active and inactive calls. The calls are words filed in the database; no cut-off is given here.

With `CN1CCC(c2cc(-c3ccncc3)c(-c3ccc(F)cc3)[nH]2)CC1`, the inhibition result in the experiment on Plasmodium berghei [1] and with Plasmodium berghei [3] was “inactive” each time. Besides, the INH in the experiment on Plasmodium berghei [2] was more than 1 µM. Moreover, the values for the Activity in the experiment with Plasmodium berghei [4] and in the experiment on Plasmodium berghei [10] were 50% and “Dose dependent effect”, respectively. The “fold change (FC)” value in the experiment on Plasmodium yoelii [5] and with Plasmodium yoelii [14] was more than 1000 throughout. The result in the experiment on Plasmodium yoelii [6], in the experiment with Plasmodium yoelii [7], in the experiment with Plasmodium berghei [8], with Plasmodium berghei [12] and with Plasmodium berghei [13] was Active. The result with Plasmodium berghei [9] was inactive. For the same compound, in the experiment with Plasmodium berghei [11], the inhibition entry is “Active”. Also, the Time in the experiment on Plasmodium berghei [15] worked out at 5.33 days.
